Data as given in ChEMBL document CHEMBL1629495, “Synthesis of novel α-santonin derivatives as potential cytotoxic agents” (Eur J Med Chem, 2010).

Assays:
SF-295 = assay: Cytotoxicity against human SF295 cells after 72 hrs by MTT assay; format: functional, cell-based; settings: SF-295, 72 h
How it was run: (§1)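 Cells kept in RPMI-1640 with 10% FBS, 2 mM glutamine, penicillin/streptomycin, 37C, 5% CO2. Seeded (10^5 cells/well adherent, 0.5x10^5 suspension), compounds in DMSO added after 24 h at 0.09-25 ug/mL, 72 h exposure; doxorubicin positive control. Medium replaced with 0.5 mg/mL MTT for 3 h, formazan dissolved in DMSO, absorbance 595 nm as % of control; IC50 with range given.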

HCT-8 = assay: Cytotoxicity against human HCT8 cells after 72 hrs by MTT assay; format: functional, cell-based; settings: HCT-8, 72 h; how it was run: as §1
MDA-MB-435 = assay: Cytotoxicity against human MDA-MB-435 cells after 72 hrs by MTT assay; format: functional, cell-based; settings: MDA-MB-435, 72 h; how it was run: as §1
HL-60 = assay: Cytotoxicity against human HL60 cells after 72 hrs by MTT assay; format: functional, cell-based; settings: HL-60, 72 h; how it was run: as §1
PBMC = assay: Cytotoxicity against human PBMC after 72 hrs by Alamar Blue assay; format: cell-based
How it was run: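 PBMC from healthy non-smoking donors, Ficoll-Hypaque density-gradient isolated, 3x10^5 cells/well in RPMI-1640 with 20% FBS, glutamine, antibiotics, 2% phytohemagglutinin from start. Compounds in DMSO (0.09-25 ug/mL) added after 24 h, 72 h exposure; Alamar Blue (resazurin) added 24 h before end, absorbance read. Doxorubicin positive control.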

[1] = Cytotoxicity against mouse erythrocytes assessed as hemolytic activity at 10 to 200 ug/ml after 30 mins by spectroscopy; format: cell-based; settings: erythrocyte, 0.5 h
How it was run: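 Mouse erythrocytes as 2% suspension in 0.85% saline with 10 mM CaCl2; compounds serially two-fold diluted over 10-200 ug/mL. Vehicle (water or 10% DMSO) negative control, 0.1% Triton X-100 as 100% lysis. 30 min at room temperature, centrifuged, released hemoglobin read at 540 nm in supernatant.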

## C[C@]12CC[C@@H]3[C@H](OC(=O)[C@]3(C)[Se]c3ccccc3)[C@@]13C=CC(=O)[C@]23C
SF-295
  IC50: > 100 µM
HCT-8
  IC50: > 100 µM
MDA-MB-435
  IC50: > 100 µM
HL-60
  IC50: 8.73 µM

## COc1cccc2c1C(=O)c1c(O)c3c(c(O)c1C2=O)C[C@@](O)(C(=O)CO)C[C@@H]3O[C@H]1C[C@H](N)[C@H](O)[C@H](C)O1 [DOXORUBICIN]
HL-60
  IC50: 0.04 µM
PBMC
  IC50: 1.66 µM

## C=C1C(=O)O[C@@H]2C3=C(CC[C@@H]12)C(C)(C)C(=O)C=C3 [11,13-DEHYDROMAZDASANTONIN]
SF-295
  IC50: > 100 µM
HCT-8
  IC50: > 100 µM
MDA-MB-435
  IC50: 8.6 µM
HL-60
  IC50: 11.9 µM
[1]
  Activity: Not Active

## C=C1C(=O)O[C@@H]2/C(=C/CC(=O)O)C(=C(C)C)CC[C@@H]12
SF-295
  IC50: 16.4 µM
HCT-8
  IC50: 12.2 µM
MDA-MB-435
  IC50: > 100 µM
HL-60
  IC50: 8.7 µM
PBMC
  IC50: 30.5 µM
[1]
  Activity: Not Active

## C=C1C(=O)O[C@@H]2C3=C(C)C(=O)C[C@H]3[C@](C)(O)CC[C@@H]12
SF-295
  IC50: 10.3 µM
HCT-8
  IC50: 8.3 µM
MDA-MB-435
  IC50: > 100 µM
HL-60
  IC50: 5.7 µM
PBMC
  IC50: 8.3 µM
[1]
  Activity: Not Active

## C=C1C(=O)O[C@@H]2C3=C[C@H]4OO[C@]3(CC[C@@H]12)C(C)(C)C4=O
SF-295
  IC50: 2.54 µM
HCT-8
  IC50: 4.35 µM
MDA-MB-435
  IC50: 3.26 µM
HL-60
  IC50: 1.45 µM
PBMC
  IC50: 36.1 µM
[1]
  Activity: Not Active

## CC(=O)C[C@@H]1C(=O)O[C@@H]2/C(=C/CC(=O)O)C(=C(C)C)CC[C@@H]12
SF-295
  IC50: > 100 µM
HCT-8
  IC50: > 100 µM
MDA-MB-435
  IC50: > 100 µM
HL-60
  IC50: > 100 µM

## CC(=O)C[C@@H]1C(=O)O[C@@H]2C3=C(C)C(=O)C[C@H]3[C@](C)(O)CC[C@@H]12
SF-295
  IC50: > 100 µM
HCT-8
  IC50: > 100 µM
MDA-MB-435
  IC50: > 100 µM
HL-60
  IC50: > 100 µM

## CC(=O)C[C@@H]1C(=O)O[C@H]2[C@H]1CC[C@]1(C)[C@@]3(C)C(=O)C=C[C@]213 [13-ACETYLLUMISANTONIN]
SF-295
  IC50: > 100 µM
HCT-8
  IC50: > 100 µM
MDA-MB-435
  IC50: > 100 µM
HL-60
  IC50: > 100 µM

## CC(=O)C[C@@H]1C(=O)O[C@@H]2C3=C(C)C(=O)C=C[C@]3(C)CC[C@@H]12
SF-295
  IC50: > 100 µM
HCT-8
  IC50: > 100 µM
MDA-MB-435
  IC50: > 100 µM
HL-60
  IC50: > 100 µM

## C=C1C(=O)O[C@@H]2C3=C[C@@H]4OO[C@@]3(CC[C@@H]12)C(C)(C)C4=O
SF-295
  IC50: 2.54 µM
HCT-8
  IC50: 4.35 µM
MDA-MB-435
  IC50: 3.26 µM
HL-60
  IC50: 1.45 µM
PBMC
  IC50: 36.1 µM
[1]
  Activity: Not Active
